Data on 56 compounds can be found in ChEMBL document CHEMBL4011602, “Xanthine oxidase inhibitory activity of nicotino/isonicotinohydrazides: A systematic approach from in vitro, in silico to in vivo studies” (Bioorg Med Chem, 2017).

Test [1] concerns the target T1, Xanthine dehydrogenase/oxidase (Bos taurus, UniProt P80457). Kind of test: Inhibition of bovine xanthine oxidase using xanthine as substrate preincubated for 10 mins followed by substrate addition measured for 15 mins by spectrophotometric method.
Test [2] addresses T1, Xanthine dehydrogenase/oxidase. Kind of test: Competitive inhibition of bovine xanthine oxidase using varying levels of xanthine as substrate preincubated for 10 mins followed by substrate addition measured for 15 mins by Lineweaver-Burk plot/Dixon plot analysis. The method, boiled down:
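Run like the inhibition assay: XO (0.003 units/well) in 50 mM phosphate buffer pH 7.4, inhibitor in 90% DMSO, preincubated 10 min at 30 °C. Varied inhibitor and xanthine concentrations (0.0375, 0.075, 0.15, 0.300 mM), absorbance change at 295 nm over 15 min.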

Test [3] deals with Xanthine dehydrogenase/oxidase (Bos taurus) (UniProt P80457).
Test [4] deals with Rattus norvegicus. Kind of test: In vivo inhibition of xanthine oxidase in Wistar rat assessed as retention time of 6-MP at 50 mg/kg, ip using 6-mercaptopurine as substrate after 6 hrs by UPLC method (reference value: 4.912 min). In kind it is functional, organism-based.
The test system of test [5] is Rattus norvegicus. Kind of test: In vivo inhibition of xanthine oxidase in Wistar rat assessed as peak area of 6-MP at 50 mg/kg, ip using 6-mercaptopurine as substrate after 6 hrs by UPLC method (reference value: 7.3 mAU). The test is classed as functional.
In test [6] the test system is Rattus norvegicus. Kind of test: In vivo inhibition of xanthine oxidase in Wistar rat at 50 mg/kg, ip using 6-mercaptopurine as substrate after 6 hrs by UPLC method relative to control. The test is classed as functional.

T1 sequence (P80457 whole entry): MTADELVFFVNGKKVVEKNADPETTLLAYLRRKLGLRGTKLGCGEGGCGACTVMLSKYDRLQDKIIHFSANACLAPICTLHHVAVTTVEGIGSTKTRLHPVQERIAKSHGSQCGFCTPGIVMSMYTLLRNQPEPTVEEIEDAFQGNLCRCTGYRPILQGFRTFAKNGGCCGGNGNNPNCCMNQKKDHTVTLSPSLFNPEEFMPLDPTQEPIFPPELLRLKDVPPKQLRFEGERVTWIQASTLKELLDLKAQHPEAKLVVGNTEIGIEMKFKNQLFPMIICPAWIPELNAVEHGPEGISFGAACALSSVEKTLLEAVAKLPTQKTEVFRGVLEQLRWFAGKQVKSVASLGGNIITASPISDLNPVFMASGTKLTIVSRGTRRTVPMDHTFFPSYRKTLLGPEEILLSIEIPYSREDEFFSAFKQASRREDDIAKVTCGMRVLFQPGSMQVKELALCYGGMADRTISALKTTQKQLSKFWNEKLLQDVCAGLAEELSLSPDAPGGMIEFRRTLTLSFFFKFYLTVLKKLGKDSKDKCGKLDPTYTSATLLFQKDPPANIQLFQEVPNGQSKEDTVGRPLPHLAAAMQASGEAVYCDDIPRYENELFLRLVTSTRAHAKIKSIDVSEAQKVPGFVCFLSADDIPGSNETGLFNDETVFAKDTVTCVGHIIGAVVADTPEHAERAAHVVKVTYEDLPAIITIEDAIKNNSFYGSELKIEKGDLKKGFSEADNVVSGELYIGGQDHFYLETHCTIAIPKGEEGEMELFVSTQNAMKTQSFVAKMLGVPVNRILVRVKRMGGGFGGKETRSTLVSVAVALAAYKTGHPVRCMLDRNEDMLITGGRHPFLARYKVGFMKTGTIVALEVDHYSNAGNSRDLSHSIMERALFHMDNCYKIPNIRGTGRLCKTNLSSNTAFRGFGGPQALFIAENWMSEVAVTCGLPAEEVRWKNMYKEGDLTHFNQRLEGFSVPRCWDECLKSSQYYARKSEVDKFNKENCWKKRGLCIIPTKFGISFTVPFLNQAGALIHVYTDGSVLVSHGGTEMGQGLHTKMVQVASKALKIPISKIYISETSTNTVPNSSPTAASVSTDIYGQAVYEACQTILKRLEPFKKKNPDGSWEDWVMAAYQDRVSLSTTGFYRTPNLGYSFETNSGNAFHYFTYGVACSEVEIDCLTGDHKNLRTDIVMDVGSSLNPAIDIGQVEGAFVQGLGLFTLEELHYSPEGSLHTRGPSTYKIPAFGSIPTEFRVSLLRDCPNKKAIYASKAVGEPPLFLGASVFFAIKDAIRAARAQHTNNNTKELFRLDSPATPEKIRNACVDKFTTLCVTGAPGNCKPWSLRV
Xanthine dehydrogenase/oxidase (Bos taurus), sequence (P80457 whole entry, looked up): as the sequence (P80457 whole entry) above

For the compound `CSc1ccc(/C=N/NC(=O)c2ccncc2)cc1`, in test [1], the IC50 entry is “Not Active”.
Same read-out and setting: as for `O=C(N/N=C/c1ccccc1[N+](=O)[O-])c1cccnc1`, the entry is “Not Active”.
Still for that read-out and setting: as for `COc1ccc(O)c(/C=N/NC(=O)c2ccncc2)c1`, the entry is “Not Active”; as for `O=C(N/N=C/c1cccc(O)c1)c1ccncc1`, “Not Active”; as for `CCOc1ccccc1/C=N/NC(=O)c1ccncc1`, “Not Active”.
Same read-out and setting: as for `CN(C)c1ccc(/C=N/NC(=O)c2cccnc2)cc1`, the entry is “Not Active”.
Take `O=C(N/N=C/c1cc([N+](=O)[O-])ccc1Cl)c1ccncc1`: the IC50 entry in test [1] is given as “Not Active”.
On the same count and under the same terms, as for `COc1ccc(/C=N/NC(=O)c2cccnc2)c(OC)c1OC`, the entry is “Not Active”; as for `CCOc1ccccc1/C=N/NC(=O)c1cccnc1`, “Not Active”.
In the case of `O=C(N/N=C/c1cccc([N+](=O)[O-])c1)c1cccnc1`, in test [1] (read-out: IC50), the IC50 worked out at 184 µM.
The same measure, in the same setting: the same measure for `O=C(N/N=C/c1ccc(O)cc1)c1cccnc1`: 184 µM.
As to `COc1cccc(/C=N/NC(=O)c2ccncc2)c1O`, in test [1] (read-out: IC50), the IC50 is 21.1 µM. The compound further displayed a Ki in test [2] of 15 µM.
As to `CCOc1ccc(/C=N/NC(=O)c2ccncc2)cc1O`, in test [1], the IC50 entry is “Not Active”.
Same read-out and setting: as for `O=C(N/N=C/c1ccc([N+](=O)[O-])cc1)c1cccnc1`, the entry is “Not Active”; as for `O=C(N/N=C/c1ccc(O)c(O)c1O)c1cccnc1`, “Not Active”.
Regarding `O=C(N/N=C/c1ccccc1)c1cccnc1` [NICOTINIC ACID BENZYLIDENE-HYDRAZIDE], in test [1] (read-out: IC50), the half-inhibitory concentration (IC50) was determined as 211 µM.
For `COc1ccc(/C=N/NC(=O)c2cccnc2)cc1OC`, the IC50 entry in test [1] is given as “Not Active”.
For the compound `CCOc1cccc(/C=N/NC(=O)c2ccncc2)c1O`, in test [1] (read-out: IC50), the IC50 is 54.8 µM. Besides, the Ki in test [2] came to 51.3 µM.
Take `Cc1ccccc1/C=N/NC(=O)c1cccnc1`: the IC50 in test [1] (read-out: IC50) was determined as 180 µM.
Turning to `O=C(N/N=C/c1ccc(Cl)cc1Cl)c1ccncc1`, the concentration for half-maximal inhibition (IC50) result in test [1] was “Not Active”.
The same measure, in the same setting: the same measure for `Cc1ccc(O)c(/C=N/NC(=O)c2cccnc2)c1`: “Not Active”.
Consider `COc1cccc(O)c1/C=N/NC(=O)c1cccnc1`, for which the IC50 entry in test [1] is given as “Not Active”.
Still for that read-out and setting: as for `O=C(N/N=C/c1ccccc1[N+](=O)[O-])c1ccncc1`, the entry is “Not Active”.
In test [3], `O=C(O)c1cccnc1` [NIACIN] displayed an IC50 of 518 µM.
For the compound `CCOc1ccc(/C=N/NC(=O)c2cccnc2)cc1`, the IC50 in test [1] (read-out: IC50) came to 242 µM.
Take `O=C(N/N=C/c1cccc(O)c1)c1cccnc1`: in test [1], the IC50 result is “Not Active”.
For `O=C(N/N=C/c1cc(O)cc(O)c1)c1cccnc1`, in test [1] (read-out: IC50), the IC50 was 161 µM.
For `O=C(N/N=C/c1ccc(O)cc1)c1ccncc1`, the IC50 entry in test [1] is on record as “Not Active”.
On the same count and under the same terms, as for `COc1ccc(/C=N/NC(=O)c2ccncc2)cc1O`, the entry is “Not Active”.
As for `CCOc1cccc(/C=N/NC(=O)c2cccnc2)c1O`, the half-inhibitory concentration (IC50) in test [1] (read-out: IC50) is 264 µM.
`O=C(N/N=C/c1ccccc1Cl)c1ccncc1`: the IC50 result in test [1] was “Not Active”.
The same measure, in the same setting: as for `O=C(N/N=C/c1ccccc1)c1ccncc1` [N'-BENZYLIDENE ISONICOTINOHYDRAZIDE], the entry is “Not Active”.
Same read-out and setting: as for `O=C(N/N=C/c1ccccc1F)c1ccncc1`, the entry is “Not Active”.
For `O=C(N/N=C/c1cccc([N+](=O)[O-])c1)c1ccncc1`, in test [1] (read-out: IC50), the IC50 is 174 µM.
On the same count and under the same terms, as for `O=C(N/N=C/c1cccc(Cl)c1)c1cccnc1`, the figure is 205 µM.
For the compound `O=C(N/N=C/c1ccc(O)c(O)c1)c1ccncc1`, in test [1] (read-out: IC50), the IC50 came out at 12.4 µM. Besides, in test [2], the affinity, expressed as Ki, was 15.5 µM. Besides, the Retention time with Rattus norvegicus [4] turned out to be 4.95 min. In addition, the Activity with Rattus norvegicus [5] is 47.4 mAU. The same compound gave an inhibition in vivo at 50 mg/kg with Rattus norvegicus [6] of 28%.
As to `CCOc1ccc(/C=N/NC(=O)c2ccncc2)cc1`, in test [1] (read-out: IC50), the IC50 was found to be 330 µM.
Take `CCOc1ccc(/C=N/NC(=O)c2ccncc2)cc1OCC`: the IC50 result in test [1] is listed as “Not Active”.
Turning to `O=C(N/N=C/c1c(O)cc(O)cc1O)c1ccncc1`, in test [1] (read-out: IC50), the IC50 came out at 0.96 µM. Also, the affinity in test [2], expressed as Ki, was 0.82 µM. Also, the Retention time with Rattus norvegicus [4] is 4.92 min. The Activity in the test on Rattus norvegicus [5] stood at 73.5 mAU. This compound also returned an inhibition in vivo at 50 mg/kg with Rattus norvegicus [6] of 44%.
With `COc1ccc(O)c(/C=N/NC(=O)c2cccnc2)c1`, the IC50 entry in test [1] was “Not Active”.
Same read-out and setting: the same measure for `CN(C)c1ccc(/C=N/NC(=O)c2ccncc2)cc1` [N'-(4-DIMETHYLAMINOBENZYLIDENE)ISONICOTINOHYDRAZIDE]: “Not Active”; for `O=C(N/N=C/c1ccccc1O)c1ccncc1` [SALINAZID]: “Not Active”.
For `Oc1ncnc2[nH]ncc12` [ALLOPURINOL], the Retention time with Rattus norvegicus [4] was 4.93 min. For the same compound, the Activity in the test with Rattus norvegicus [5] is given as 166.3 mAU. The inhibition in vivo at 50 mg/kg with Rattus norvegicus [6] amounted to 100%.
On to `O=C(N/N=C/c1ccccc1Br)c1cccnc1`, for which the IC50 in test [1] (read-out: IC50) amounted to 198 µM.
Consider `O=C(N/N=C/c1ccc(O)c(O)c1)c1cccnc1`, for which the IC50 in test [1] (read-out: IC50) came out at 10 µM. In test [2], this compound displayed a Ki of 7.27 µM. Further, the Retention time in the test with Rattus norvegicus [4] is 4.9 min. For the same compound, in the test with Rattus norvegicus [5], the Activity is reported as 0.001 mAU.
For the compound `O=C(N/N=C/c1ccc(Cl)cc1)c1cccnc1`, the IC50 in test [1] (read-out: IC50) is 195 µM.
Same read-out and setting: the same measure for `COc1cccc(/C=N/NC(=O)c2cccnc2)c1O`: 175 µM.
For `O=C(N/N=C/c1ccccc1F)c1cccnc1`, the IC50 in test [1] (read-out: IC50) was 174 µM.
Turning to `COc1ccc(/C=N/NC(=O)c2ccncc2)cc1OC` [VERAZIDE], the IC50 result in test [1] was “Not Active”.
The same measure, in the same setting: as for `O=C(N/N=C/c1ccc(O)cc1O)c1ccncc1`, the entry is “Not Active”; as for `COc1ccccc1/C=N/NC(=O)c1cccnc1`, “Not Active”; as for `O=C(N/N=C/c1ccc([N+](=O)[O-])cc1)c1ccncc1` [N'-(4-NITROBENZYLIDENE)ISONICOTINOHYDRAZIDE], “Not Active”.
Still for that read-out and setting: as for `O=C(N/N=C/c1ccc(Cl)cc1Cl)c1cccnc1`, the entry is “Not Active”; as for `CSc1ccc(/C=N/NC(=O)c2cccnc2)cc1`, “Not Active”.
On to `O=C(N/N=C/c1cccc(Cl)c1)c1ccncc1` [N'-(3-CHLOROBENZYLIDENE)ISONICOTINOHYDRAZIDE], for which the half-inhibitory concentration (IC50) in test [1] (read-out: IC50) came to 206 µM.
On the same count and under the same terms, the same measure for `O=C(N/N=C/c1ccc(Cl)cc1)c1ccncc1`: 179 µM.
